Assay results taken from ChEMBL document CHEMBL1134461, “Hexahydrochromeno[4,3-b]pyrrole derivatives as acetylcholinesterase inhibitors” (J Med Chem, 2001).

Each compound was assayed against T1, Acetylcholinesterase (Homo sapiens, UniProt P22303).
T1 sequence (P22303 whole entry): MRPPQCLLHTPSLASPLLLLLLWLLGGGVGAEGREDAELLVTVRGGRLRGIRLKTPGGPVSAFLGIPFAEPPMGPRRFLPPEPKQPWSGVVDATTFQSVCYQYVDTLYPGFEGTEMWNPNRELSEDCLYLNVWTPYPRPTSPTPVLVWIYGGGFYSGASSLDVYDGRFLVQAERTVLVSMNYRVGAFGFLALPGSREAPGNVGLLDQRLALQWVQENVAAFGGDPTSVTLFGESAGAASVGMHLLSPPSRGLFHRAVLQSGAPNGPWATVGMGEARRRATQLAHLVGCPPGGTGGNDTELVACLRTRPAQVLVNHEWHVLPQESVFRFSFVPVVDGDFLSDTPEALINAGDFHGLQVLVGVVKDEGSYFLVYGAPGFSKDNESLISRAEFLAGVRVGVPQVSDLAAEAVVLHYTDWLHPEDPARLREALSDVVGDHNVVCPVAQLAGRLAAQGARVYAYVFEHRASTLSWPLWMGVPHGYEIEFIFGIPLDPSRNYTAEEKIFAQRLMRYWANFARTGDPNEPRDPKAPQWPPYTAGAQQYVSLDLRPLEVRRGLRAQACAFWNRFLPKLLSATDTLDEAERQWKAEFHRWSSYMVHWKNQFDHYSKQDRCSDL

Row | SMILES | k3 [min⁻¹]
1 | CNC(=O)Oc1cccc2c1OC[C@@H]1CCN(C)[C@H]21 (stereo in doubt; 4) [listing 1 of 2 here] | 26.5

What follows are compounds tested against T1, Acetylcholinesterase (assay: Inhibitory activity against acetylcholinesterase in human erythrocytes).
Format: cell-based
Summary of the method: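 Ellman colorimetric assay with human erythrocyte enzyme (AChE or BChE), 0.035 unit/mL, in 0.1 M phosphate buffer pH 8.0 with 340 μM DTNB. Inhibitor preincubated with enzyme 20 min, then 550 μM acetylthiocholine iodide added. […] IC50 read graphically from log concentration–inhibition curves; pIC50 is the mean of two independent measurements.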

Row | SMILES | IC50 [nM]
2 | CNC(=O)Oc1cccc2c1OC[C@@H]1CCN(C)[C@H]21 (stereo in doubt; (-)-4) | 22.9
3 | O=C(CCCCCCC(=O)NCCCCCCN1CC[C@H]2COc3ccccc3[C@H]21)NCCCCCCN1CC[C@H]2COc3ccccc3[C@H]21 | 9770
4 | CNC(=O)Oc1cccc2c1OC[C@@H]1CCN(C)[C@H]21 (stereo in doubt; (+)-4) | 74.1
5 | CNC(=O)Oc1ccc2c(c1)OC[C@@H]1CC[N+](C)(C)[C@H]21 | 1820
6 | CNC(=O)Oc1cccc2c1OC[C@@H]1CCN(C)[C@H]21 (stereo in doubt; 4) [listing 2 of 2 here] | 29.5
7 | CN1CC[C@H]2COc3c(O)cccc3[C@H]21 | 39800
8 | CNC(=O)Oc1ccc2c(c1)OC[C@@H]1CCN(C)[C@H]21 | 1950
9 | CNC(=O)Oc1ccc2c(c1)[C@@H]1[C@@H](CCN1C)CO2 | 16200

Target: T1, Acetylcholinesterase
Remark: another data set of the same source

Row | SMILES | Kc [nM]
10 | CNC(=O)Oc1ccc2c(c1)[C@]1(C)CCN(C)[C@@H]1N2C | 250
11 | CNC(=O)Oc1cccc2c1OC[C@@H]1CCN(C)[C@H]21 (stereo in doubt; 4) [listing 1 of 2 here] | 730
